Results taken from ChEMBL document CHEMBL1126251, “alpha-Methylated analogues of triiodothyroalkanoic acids: synthesis and biological activity” (J Med Chem, 1992).
Where “and” joins values, the source holds several entries; their conditions need not be identical. Identical values can stand only once.

Legend:
[1] = Affinity to rat hepatic nuclei relative to L-T3 (Thyroid receptor).
Outline: (§1)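 Hepatic nuclear fraction from thyroidectomized rats in 0.25 M sucrose, 1.1 mM MgCl2, 2 mM EDTA, 5 mM DTT, 20 mM Tris pH 7.85 (83 μg DNA/mL). Incubated with [125I]-L-T3 (final 0.075 nM) and competitor at 0.025–100 nM, five to eight concentrations, quadruplicate. Nonspecific binding measured with 1 μM unlabeled T3. IC50 from Hill plot x-intercept; Ki calculated from IC50; relative affinity = Ki(L-T3)/Ki(analogue).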

[2] = In vitro concentration required to displace [125I]L-T3 from Thyroid receptor of rat hepatic nuclei.; outline: as §1
[3] = (§2) In vitro concentration required to displace [125I]L-T3 from rat hepatic nuclei.
[4] = biological target: T1, NADP-dependent malic enzyme (Rattus norvegicus) (UniProt P13697); experiment: Effect on rat hepatic Malic enzyme activity relative to L-T3.
T1 sequence (whole entry): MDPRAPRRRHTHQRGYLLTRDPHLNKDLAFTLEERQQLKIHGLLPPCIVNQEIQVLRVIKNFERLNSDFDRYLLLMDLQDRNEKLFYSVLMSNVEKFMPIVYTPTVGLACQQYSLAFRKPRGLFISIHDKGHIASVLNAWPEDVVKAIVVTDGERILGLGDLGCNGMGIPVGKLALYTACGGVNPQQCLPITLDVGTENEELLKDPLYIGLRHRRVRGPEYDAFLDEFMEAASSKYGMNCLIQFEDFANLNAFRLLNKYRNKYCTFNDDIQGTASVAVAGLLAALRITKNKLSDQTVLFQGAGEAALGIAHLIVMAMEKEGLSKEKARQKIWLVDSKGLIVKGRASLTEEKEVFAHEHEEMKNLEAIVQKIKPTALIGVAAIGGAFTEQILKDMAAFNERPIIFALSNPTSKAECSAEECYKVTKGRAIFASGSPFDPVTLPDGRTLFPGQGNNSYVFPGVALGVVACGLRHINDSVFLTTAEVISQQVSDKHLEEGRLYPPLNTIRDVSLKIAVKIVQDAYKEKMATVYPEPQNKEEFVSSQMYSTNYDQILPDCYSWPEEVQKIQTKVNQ

[5] = biological target: T2, Glycerol-3-phosphate dehydrogenase [NAD(+)], cytoplasmic (Rattus norvegicus) (UniProt O35077); experiment: Effect on rat hepatic glycerophosphate dehydrogenase alpha (GPD) activity relative to L-T3.
T2 sequence (whole entry): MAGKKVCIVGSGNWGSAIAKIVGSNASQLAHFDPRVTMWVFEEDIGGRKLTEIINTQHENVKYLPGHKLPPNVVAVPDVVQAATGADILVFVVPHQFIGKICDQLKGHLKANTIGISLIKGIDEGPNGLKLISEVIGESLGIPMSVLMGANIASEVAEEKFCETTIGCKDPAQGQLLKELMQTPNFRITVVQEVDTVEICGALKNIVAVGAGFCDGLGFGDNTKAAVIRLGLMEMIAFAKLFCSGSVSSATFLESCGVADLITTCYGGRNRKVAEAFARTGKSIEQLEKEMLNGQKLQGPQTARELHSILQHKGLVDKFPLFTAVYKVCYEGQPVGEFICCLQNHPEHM

Rattus norvegicus [6] = species: Rattus norvegicus; experiment: Affinity to rat hepatic nuclei relative to L-T3.; type: functional; outline: as §1
[7] = biological target: T1, NADP-dependent malic enzyme (Rattus norvegicus); experiment: Effect on rat hepatic Malic enzyme activity 3 days after injection of 10e-6 mol/kg.
Outline: (§3)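 Liver homogenized in 0.25 M sucrose, 1 mM EDTA, 100 mM Tris pH 7.5, then spun at 2000g and 40000g to give cytoplasmic fraction. Malic enzyme activity followed as NADP+ reduction at 340 nm, normalized to Bradford protein. Reported as increase over vehicle controls, nmol/min per mg protein. Two rats per dose, duplicate assays.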

[8] = biological target: T2, Glycerol-3-phosphate dehydrogenase [NAD(+)], cytoplasmic (Rattus norvegicus); experiment: Effect on rat hepatic glycerophosphate dehydrogenase alpha (GPD) activity 3 days after injection of 10e-6 mol/kg.
[9] = biological target: T1, NADP-dependent malic enzyme (Rattus norvegicus); experiment: Effect on rat hepatic Malic enzyme activity 3 days after injection of 10e-5 mol/kg.; outline: as §3
Rattus norvegicus [10] = experiment: Effect on the plasma cholesterol levels after subcutaneous administration of 8 nmol/kg in Dawley rats.; type: functional; set-up: unit: mg/dL
Outline: (§4)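 Normal Sprague-Dawley rats (265 ± 10 g) on pellet diet with 2% cholesterol and 1% cholic acid for 7 days, given daily subcutaneous injections at 4–16 nmol/kg. Five rats per group; values in mg/dL ± SD. Significance tested against vehicle-treated cholesterol-diet controls.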

Rattus norvegicus [11] = experiment: Effect on the plasma cholesterol levels after subcutaneous administration of 4 nmol/kg in Dawley rats.; type: functional; outline: as §4
Rattus norvegicus [12] = species: Rattus norvegicus; experiment: as §2; type: functional, organism-based; outline: as §1
[13] = biological target: T2, Glycerol-3-phosphate dehydrogenase [NAD(+)], cytoplasmic (Rattus norvegicus); experiment: Effect on rat hepatic alpha-glycerophosphate dehydrogenase (GPD) activity 3 days after injection of 10e-6 mol/kg.
[14] = biological target: T2, Glycerol-3-phosphate dehydrogenase [NAD(+)], cytoplasmic (Rattus norvegicus); experiment: Effect on rat hepatic alpha-glycerophosphate dehydrogenase (GPD) activity relative to L-T3.
[15] = biological target: T1, NADP-dependent malic enzyme (Rattus norvegicus); experiment: Effect on rat hepatic malic enzyme(ME) activity relative to L-T3.
[16] = biological target: T2, Glycerol-3-phosphate dehydrogenase [NAD(+)], cytoplasmic (Rattus norvegicus); experiment: Effect on rat hepatic alpha-glycerophosphate dehydrogenase (GPD) activity 3 days after injection of 10e-5 mol/kg.
[17] = biological target: T1, NADP-dependent malic enzyme (Rattus norvegicus); experiment: Effect on rat hepatic malic enzyme(ME) activity 3 days after injection of 10e-6 mol/kg.; outline: as §3
Rattus norvegicus [18] = experiment: Effect on the plasma cholesterol levels after subcutaneous administration of 16 nmol/kg in Dawley rats.; type: functional; outline: as §4
Rattus norvegicus [19] = experiment: Effect on the plasma cholesterol levels after subcutaneous administration of 16 nmol/kg in Dawley rats. p < 0.01; type: functional; outline: as §4

Row | Structure (SMILES) | L-T3 [4] | L-T3 [5] | ME increase (nM min-1 mg-1) [7] | ME increase (nM min-1 mg-1) [9] | T3 (Rattus norvegicus [6]) | Activity (Rattus norvegicus [10]) | Activity (Rattus norvegicus [11]) | further results
1 | CC(N)(Cc1cc(I)c(Oc2cc(I)c(O)c(I)c2)c(I)c1)C(=O)O (stereo not given) |  |  |  |  |  |  |  | Relative affinity [1]: 2%; Ki [2]: 63.3 nM
2 | CC(Cc1cc(I)c(Oc2cc(I)c(O)c(I)c2)c(I)c1)C(=O)O (racemic) | 42% | 36% | 6.8 | 14.7 | 12% |  |  | Ki [3]: 13 nM
3 | CC(C(=O)O)c1cc(I)c(Oc2ccc(O)c(I)c2)c(I)c1 (racemic) [listing 1 of 2 here] |  |  |  |  | 17% | 216 | 259 | Ki (Rattus norvegicus [12]): 9.03 nM
4 | CC(C(=O)O)c1cc(I)c(Oc2ccc(O)c(I)c2)c(I)c1 (racemic) [listing 2 of 2 here] |  |  |  |  |  |  |  | GDP activity (nM min-1 mg-1) [13]: 1.5; L-T3 [14]: 31%; ME increase (nM min-1 mg-1) [4]: 15.5; L-T3 [15]: 41%; GDP activity (nM min-1 mg-1) [16]: 6.6; ME increase (nM min-1 mg-1) [17]: 5.6
5 | CC(C(=O)O)c1cc(I)c(Oc2ccc(O)c(I)c2)c(I)c1 (stereo in doubt) |  |  |  |  |  | 147 | 262 | Activity (Rattus norvegicus [18]): 119
6 | O=C(O)Cc1cc(I)c(Oc2ccc(O)c(I)c2)c(I)c1 [TIRATRICOL] |  |  |  |  | 199% |  |  | GDP activity (nM min-1 mg-1) [13]: 4.8; L-T3 [14]: 69%; ME increase (nM min-1 mg-1) [4]: 22.5; L-T3 [15]: 69%; GDP activity (nM min-1 mg-1) [16]: 12.9; ME increase (nM min-1 mg-1) [17]: 13

The next lines start with results.

Row | L-T3 [4] | L-T3 [5] | ME increase (nM min-1 mg-1) [7] | ME increase (nM min-1 mg-1) [9] | Structure (SMILES) | T3 (Rattus norvegicus [6]) | Activity (Rattus norvegicus [10]) | Activity (Rattus norvegicus [11]) | further results
7 | 62% | 77% | 13.1 | 18.6 | CC(Cc1cc(I)c(Oc2ccc(O)c(I)c2)c(I)c1)C(=O)O (racemic) | 61% |  |  | Ki [3]: 2.56 nM; GDPactivity (nM min-1 mg-1) [8]: 7.8 and 12.1
8 | 100% | 100% | 19.5 | 31.8 | N[C@@H](Cc1cc(I)c(Oc2ccc(O)c(I)c2)c(I)c1)C(=O)O [LIOTHYRONINE] | 100% | 138 | 251 | GDPactivity (nM min-1 mg-1) [8]: 7.5 and 18.3; Activity (Rattus norvegicus [18]): 101
9 | 36% | 43% | 5.5 | 12.9 | O=C(O)CCc1cc(I)c(Oc2ccc(O)c(I)c2)c(I)c1 [THYROPROPIC ACID] |  | 285 |  | Activity (Rattus norvegicus [19]): 202
